Source: ChEMBL document CHEMBL3856275, “Discovery of Second Generation Reversible Covalent DPP1 Inhibitors Leading to an Oxazepane Amidoacetonitrile Based Clinical Candidate (AZD7986)” (J Med Chem, 2016)
Converted amounts (≈) assume the structure as drawn. Each block holds one molecule with its values, some of them ahead of it.

Assays:
Dipeptidyl peptidase 1 [1] = biological target: T1, Dipeptidyl peptidase 1 (Homo sapiens, UniProt P53634); test: Inhibition of human recombinant DPP1 using Gly-Arg-AMC as substrate preincubated for 30 mins followed by substrate addition by fluorometric assay
T1 sequence (P53634 25-134 limits assumed): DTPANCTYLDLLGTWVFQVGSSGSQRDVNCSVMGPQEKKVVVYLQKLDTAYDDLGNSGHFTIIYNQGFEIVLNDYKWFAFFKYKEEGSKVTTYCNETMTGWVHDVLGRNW
T1 sequence (P53634 231-394 limits assumed): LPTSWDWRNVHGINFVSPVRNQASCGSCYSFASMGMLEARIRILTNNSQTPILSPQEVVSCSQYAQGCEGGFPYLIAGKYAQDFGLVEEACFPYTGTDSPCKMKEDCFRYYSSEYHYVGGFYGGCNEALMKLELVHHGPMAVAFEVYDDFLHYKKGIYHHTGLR
T1 sequence (P53634 395-463 limits assumed): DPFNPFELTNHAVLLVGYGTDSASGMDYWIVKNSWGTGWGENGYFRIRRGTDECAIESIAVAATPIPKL
Procedure, shortened: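 Isolated human recombinant DPP1 was run in a fluorometric assay in piperazine-based buffer. Compound was pre-incubated with enzyme for 30 min at rt, then Gly-Arg-AMC dipeptide substrate was added. Data were curve-fitted to give pIC50, as the mean of at least two experiments.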

physchem [2] = details: octanol/water, pH 7.4
Dipeptidyl peptidase 1 [3] = biological target: T1, Dipeptidyl peptidase 1; test: Inhibition of DPP1 in human U937 cells using Gly-Phe-AFC as substrate preincubated for 60 mins followed by substrate addition by fluorescence assay; assay type: cell-based, U-937
[4] = Propionaldehyde reactivity assessed as half life of the compound at pH 7.4 by LC-UV method; assay type: physicochemical
[5] = Protein binding in human plasma at 10 uM after 6 hrs by LC-MS/MS method; assay type: ADME, cell-free; details: read-out: PPB (converted)
[6] = Intrinsic clearance in human liver microsomes at 1 uM after 5 to 40 mins by LC-MS/MS method; assay type: ADME; details: read-out: CLH
[7] = Intrinsic clearance in rat hepatocytes assessed per 10^6 cells at 1 uM after 10 to 90 mins by LC-MS/MS method; assay type: ADME, cell-based, Hepatocyte
[8] = Protein binding in rat plasma at 10 uM after 6 hrs by LC-MS/MS method; assay type: ADME, cell-free; details: read-out: PPB (converted)
[9] = Apparent permeability across apical to basolateral side in human Caco2 cells at 10 uM after 1 hr by LC-MS method; details: Caco-2
[10] = Apparent permeability across basolateral to apical side in human Caco2 cells at 10 uM after 1 hr by LC-MS method; details: Caco-2
physchem [11] = details: buffer, pH 7.4
[12] = Efflux ratio of apparent permeability across basolateral to apical over apical to basolateral side in human Caco2 cells at 10 uM after 1 hr by LC-MS method; details: Caco-2
[13] = Intrinsic clearance in human hepatocytes assessed per 10^6 cells at 1 uM after 10 to 90 mins by LC-MS/MS method; assay type: ADME, cell-based, Hepatocyte
[14] = Intrinsic clearance in dog hepatocytes assessed per 10^6 cells at 1 uM after 10 to 90 mins by LC-MS/MS method; assay type: ADME, cell-based, Canis lupus familiaris, Hepatocyte
[15] = Clearance in Sprague-Dawley rat at 1 mg/kg, iv or 3 mg/kg, po; assay type: ADME, organism-based; details: in vivo
[16] = Volume of distribution at steady state in Sprague-Dawley rat at 1 mg/kg, iv or 3 mg/kg, po; assay type: ADME, organism-based; details: in vivo, read-out: Vdss
[17] = Half life in Sprague-Dawley rat at 1 mg/kg, iv or 3 mg/kg, po; assay type: ADME, organism-based; details: in vivo
[18] = Oral bioavailability in Sprague-Dawley rat at 3 mg/kg; assay type: ADME, organism-based; details: in vivo
[19] = biological target: Voltage-gated inwardly rectifying potassium channel KCNH2 (Homo sapiens, UniProt Q12809)
Chain of Voltage-gated inwardly rectifying potassium channel KCNH2 (Q12809 whole entry): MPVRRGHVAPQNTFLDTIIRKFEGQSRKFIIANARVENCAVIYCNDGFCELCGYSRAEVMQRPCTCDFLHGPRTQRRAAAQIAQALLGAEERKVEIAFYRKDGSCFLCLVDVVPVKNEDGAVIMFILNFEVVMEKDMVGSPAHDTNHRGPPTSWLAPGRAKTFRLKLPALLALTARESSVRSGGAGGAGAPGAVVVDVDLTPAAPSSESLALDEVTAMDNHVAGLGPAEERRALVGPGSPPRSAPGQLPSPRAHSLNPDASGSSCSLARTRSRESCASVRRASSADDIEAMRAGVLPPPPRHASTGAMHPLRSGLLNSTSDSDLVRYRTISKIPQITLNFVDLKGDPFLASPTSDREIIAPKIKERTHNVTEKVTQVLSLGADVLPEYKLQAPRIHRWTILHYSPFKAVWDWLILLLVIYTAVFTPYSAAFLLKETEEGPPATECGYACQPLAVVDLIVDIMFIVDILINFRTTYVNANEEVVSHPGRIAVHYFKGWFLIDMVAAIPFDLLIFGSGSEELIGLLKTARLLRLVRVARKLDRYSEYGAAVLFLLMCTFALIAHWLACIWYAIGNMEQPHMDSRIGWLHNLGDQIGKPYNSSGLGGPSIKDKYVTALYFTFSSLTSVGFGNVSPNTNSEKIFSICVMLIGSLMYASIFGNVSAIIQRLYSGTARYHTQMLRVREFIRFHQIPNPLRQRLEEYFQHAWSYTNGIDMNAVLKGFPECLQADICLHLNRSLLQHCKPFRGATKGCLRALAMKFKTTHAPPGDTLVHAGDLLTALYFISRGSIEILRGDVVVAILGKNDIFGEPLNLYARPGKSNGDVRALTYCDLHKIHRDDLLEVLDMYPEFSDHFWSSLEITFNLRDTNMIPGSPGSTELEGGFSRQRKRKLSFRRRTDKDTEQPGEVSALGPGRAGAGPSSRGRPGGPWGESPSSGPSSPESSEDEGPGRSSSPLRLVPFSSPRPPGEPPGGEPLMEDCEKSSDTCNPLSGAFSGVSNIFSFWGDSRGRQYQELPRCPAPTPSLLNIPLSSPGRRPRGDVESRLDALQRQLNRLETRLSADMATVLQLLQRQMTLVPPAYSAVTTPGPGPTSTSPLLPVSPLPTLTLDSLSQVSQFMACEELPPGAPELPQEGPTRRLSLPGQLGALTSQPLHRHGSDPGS

[20] = Protein binding in dog plasma at 10 uM after 6 hrs by LC-MS/MS method; assay type: ADME, cell-free, Canis lupus familiaris; details: read-out: PPB (converted)
[21] = Clearance in Beagle dog at 1 mg/kg, iv and 2 mg/kg, po; assay type: ADME, organism-based, Canis lupus familiaris; details: in vivo
[22] = Volume of distribution at steady state in Beagle dog at 1 mg/kg, iv and 2 mg/kg, po; assay type: ADME, organism-based, Canis lupus familiaris; details: in vivo, read-out: Vdss
[23] = Half life in Beagle dog at 1 mg/kg, iv and 2 mg/kg, po; assay type: ADME, organism-based, Canis lupus familiaris; details: in vivo
[24] = Oral bioavailability in Beagle dog at 2 mg/kg; assay type: ADME, organism-based, Canis lupus familiaris; details: in vivo

IC50 (Dipeptidyl peptidase 1 [1]): > 10000 nM
logD at 10 µM (physchem [2]): 0.6
Compound: N#Cc1ccc(-c2ccc(C[C@@H](C#N)NC(=O)[C@@H]3CCCNC3)cc2)cc1

IC50 (Dipeptidyl peptidase 1 [1]): 1260 nM
IC50 (Dipeptidyl peptidase 1 [3]): 501 nM
half-life [4]: > 3000 min
Compound: N#Cc1ccc(-c2ccc(C[C@@H](C#N)NC(=O)C3CCCCNC3)cc2)cc1 (mixture of isomers)

IC50 (Dipeptidyl peptidase 1 [1]): 316 nM
IC50 (Dipeptidyl peptidase 1 [3]): 158 nM
half-life [4]: > 3000 min
Compound: N#Cc1ccc(-c2ccc(C[C@@H](C#N)NC(=O)[C@@H]3CCCC[C@H]3N)cc2)cc1

IC50 (Dipeptidyl peptidase 1 [1]): 398 nM
IC50 (Dipeptidyl peptidase 1 [3]): 501 nM
half-life [4]: > 3000 min
logD at 10 µM (physchem [2]): 1.4
Compound: N#Cc1ccc(-c2ccc(C[C@@H](C#N)NC(=O)[C@@H]3CNCCO3)cc2)cc1

fraction unbound at 6 h, 10 µM [5]: 0.07
microsomal CLint at 1 µM [6]: 9.3 µL/min/mg
CLH [7]: < 3.5 µL/min/10^6 cells
fraction unbound at 6 h, 10 µM [8]: 0.12
IC50 (Dipeptidyl peptidase 1 [1]): 39.8 nM
IC50 (Dipeptidyl peptidase 1 [3]): 39.8 nM
half-life [4]: > 3000 min
Papp A→B at 1 h, 10 µM [9]: 11 ×10⁻⁶ cm/s
Papp B→A at 1 h, 10 µM [10]: 36 ×10⁻⁶ cm/s
solubility kinetic at 2 h (physchem [11]): 175 µM (≈ 65.2 µg/mL)
logD at 10 µM (physchem [2]): 1.6
Compound: N#Cc1ccc(-c2ccc(C[C@@H](C#N)NC(=O)[C@@H]3CCCC[C@@H]3N)cc2)cc1

IC50 (Dipeptidyl peptidase 1 [1]): 63.1 nM
half-life [4]: > 3000 min
logD at 10 µM (physchem [2]): 1.1
Compound: N#Cc1ccc(-c2ccc(C[C@@H](C#N)NC(=O)C3CNCCCO3)cc2)cc1 (mixture of isomers)

More lines, now with the values behind:

Compound: N#Cc1ccc(-c2ccc(C[C@@H](C#N)NC(=O)[C@H]3CNCCO3)cc2)cc1
IC50 (Dipeptidyl peptidase 1 [1]): > 10000 nM
half-life [4]: > 3000 min
logD at 10 µM (physchem [2]): 1.6

Compound: Cn1c(=O)cnc2ccc(-c3ccc(C[C@@H](C#N)NC(=O)[C@@H]4CNCCCO4)cc3)cc21
IC50 (Dipeptidyl peptidase 1 [1]): 25.1 nM
logD at 10 µM (physchem [2]): 0.6

Compound: CN1C(=O)C(F)(F)c2ccc(-c3ccc(C[C@@H](C#N)NC(=O)[C@@H]4CNCCCO4)cc3)cc21
IC50 (Dipeptidyl peptidase 1 [1]): 15.8 nM
IC50 (Dipeptidyl peptidase 1 [3]): 15.8 nM
logD at 10 µM (physchem [2]): 1.4

Compound: CN1C(=O)COc2ccc(-c3ccc(C[C@@H](C#N)NC(=O)[C@@H]4CNCCCO4)cc3)cc21
IC50 (Dipeptidyl peptidase 1 [3]): 12.6 nM
logD at 10 µM (physchem [2]): 1.1

Compound: Cn1c(=O)sc2ccc(-c3ccc(C[C@@H](C#N)NC(=O)[C@@H]4CNCCCO4)cc3)cc21
fraction unbound at 6 h, 10 µM [5]: 0.07
microsomal CLint at 1 µM [6]: < 15 µL/min/mg
CLH [7]: < 3.5 µL/min/10^6 cells
fraction unbound at 6 h, 10 µM [8]: 0.05
IC50 (Dipeptidyl peptidase 1 [1]): 2.51 nM
IC50 (Dipeptidyl peptidase 1 [3]): 3.16 nM
half-life [4]: > 3000 min
Papp A→B at 1 h, 10 µM [9]: 11 ×10⁻⁶ cm/s
Papp B→A at 1 h, 10 µM [10]: 51 ×10⁻⁶ cm/s
efflux ratio at 1 h, 10 µM [12]: 4.7
intrinsic clearance (CLint) [13]: < 3.5 µL/min/10^6 cells
CLH [14]: < 3.5 µL/min/10^6 cells
clearance [15]: 3 mL/min/kg
Vd [16]: 2 L/kg
half-life [17]: 480 min
bioavailability [18]: 26%
IC50 [19]: 23 µM
solubility kinetic at 2 h (physchem [11]): 170 µM (≈ 74.2 µg/mL)
logD at 10 µM (physchem [2]): 1.5

Compound: N#Cc1ccc(-c2ccc(C[C@@H](C#N)NC(=O)C3(N)CCOCC3)cc2)cc1
half-life [4]: < 60 min

Compound: CN1C(=O)Cc2ccc(-c3ccc(C[C@@H](C#N)NC(=O)C4(N)CCOCC4)cc3)cc21
IC50 (Dipeptidyl peptidase 1 [3]): 1.58 nM

Compound: CCn1c(=O)oc2ccc(-c3ccc(C[C@@H](C#N)NC(=O)[C@@H]4CNCCCO4)cc3)cc21
fraction unbound at 6 h, 10 µM [5]: 0.06
microsomal CLint at 1 µM [6]: < 14 µL/min/mg
CLH [7]: < 3.5 µL/min/10^6 cells
fraction unbound at 6 h, 10 µM [8]: 0.08
half-life [4]: > 3000 min
intrinsic clearance (CLint) [13]: < 3.5 µL/min/10^6 cells
CLH [14]: < 3.5 µL/min/10^6 cells
fraction unbound at 6 h, 10 µM [20]: 0.14
clearance [21]: 6 mL/min/kg
Vd [22]: 9 L/kg
half-life [23]: 960 min
bioavailability [24]: 85%
clearance [15]: 4 mL/min/kg
Vd [16]: 2 L/kg
half-life [17]: 480 min
bioavailability [18]: 36%
